Holding throughout (format): tissue-based
What all share (settings): Trachea

The species named for experiment [1] is Cavia porcellus. Nature of the experiment: Antagonist activity at beta adrenergic receptor in guinea pig tracheal strips assessed as inhibition of 10^-7 M isoproterenol-induced tracheal relaxation incubated 1 hr prior to testing. An outline of the steps:
(§1)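 Guinea pig tracheal strips in 10-mL baths, precontracted with carbachol 10^-7 M. Two cumulative isoproterenol dose-response curves per strip: control, then a 1 h wash, then antagonist added 1 h before the second curve. Dose ratio is the antilog of the difference in −log molar isoproterenol ED50. Apparent K_B = [antagonist]/(dose ratio − 1), using three antagonist concentrations (Furchgott).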

Experiment [2] is filed under the species Cavia porcellus. Nature of the experiment: Antagonist activity at beta adrenergic receptor in guinea pig tracheal strips assessed as inhibition of 10^-6 M isoproterenol-induced tracheal relaxation incubated 1 hr prior to testing. An outline of the steps: as §1
The species named for experiment [3] is Cavia porcellus. Nature of the experiment: Antagonist activity at beta adrenergic receptor in guinea pig tracheal strips assessed as inhibition of 10^-5 M isoproterenol-induced tracheal relaxation incubated 1 hr prior to testing. An outline of the steps: as §1
The species named for experiment [4] is Cavia porcellus. Nature of the experiment: Antagonist activity at beta adrenergic receptor in guinea pig tracheal strips assessed as inhibition of isoproterenol-induced tracheal relaxation incubated 1 hr prior to testing. An outline of the steps:
as §1

For `C=CCOc1cc(O)ccc1OCC(O)CNC(C)C` (stereo unspecified), the Kb (as a rule, the affinity of an antagonist, worked out from how it opposes an agonist) was 26.5 nM in the experiment listed under Cavia porcellus [1], 45.5 nM in the experiment filed under Cavia porcellus [2] and 122 nM in the experiment filed under Cavia porcellus [3]. In the experiment listed under Cavia porcellus [4], the inhibition result was “Dose-dependent effect”.
For `C=CCOc1ccccc1OCC(O)CNC(C)C` (stereo unspecified), the Kb was 2.61 nM in the experiment filed under Cavia porcellus [1] and 5.81 nM in the experiment filed under Cavia porcellus [2]. In addition, in the experiment listed under Cavia porcellus [4], the inhibition result was “Dose-dependent effect”.
With `C=CCOc1ccc(O)cc1OCC(O)CNC(C)C` (stereo unspecified), the Kb stood at 34.8 nM in the experiment filed under Cavia porcellus [1], 37.9 nM in the experiment filed under Cavia porcellus [2] and 101 nM in the experiment listed under Cavia porcellus [3]. Further, the inhibition entry in the experiment listed under Cavia porcellus [4] is “Dose-dependent effect”.

Values taken from ChEMBL document CHEMBL3244026, “Synthesis of 4'- and 5'-hydroxyoxprenolol:pharmacologically active ring-hydroxylated metabolites of oxprenolol” (J Med Chem, 1979).
